Data from ChEMBL document CHEMBL4339255, “Dimeric Pyranonaphthoquinone Glycosides with Anti-HIV and Cytotoxic Activities from a Soil-Derived Streptomyces” (J Nat Prod, 2019).

What was measured:
HL-60 = assay: Cytotoxicity in human HL60 cells assessed as reduction in cell viability incubated for 72 hrs by MTS assay; assay type: functional, cell-based; settings: HL-60, 72 h
Procedure, shortened: (§1)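 Cells plated at 5 × 10^3 per well, left 24 h, then given a range of sample concentrations from DMSO solutions, in triplicate; DMSO-only negative controls, paclitaxel and cisplatin positive controls. After 72 h exposure, MTS added for 2 h at 37 °C, absorbance read at 492 nm, IC50 by the Reed and Muench method.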

MCF7 = assay: Cytotoxicity in human MCF7 cells assessed as reduction in cell viability incubated for 72 hrs by MTS assay; assay type: functional, cell-based; settings: MCF7, 72 h; procedure, shortened: as §1
[1] = Toxicity in human C8166 cells assessed as reduction in cell viability incubated for 72 hrs by MTT assay; assay type: cell-based
[2] = tested on: Human immunodeficiency virus 1; assay: Antiviral activity against HIV1 3B infected in human C8166 cells assessed as inhibition of syncytial cell formation incubated for 72 hrs; assay type: functional, organism-based; settings: Human immunodeficiency virus 1, 3B, C8166, 72 h
[3] = Therapeutic index, ratio of CC50 for toxicity in C8166 cells to EC50 for antiviral activity against HIV1 3B infected in human C8166 cells; assay type: cell-based; settings: read-out: Ratio CC50/EC50

Row | SMILES | IC50 (HL-60) [µM] | IC50 (MCF7) [µM] | CC50 at 72 h [1] [µM] | EC50 [2] [µM] | selectivity ratio [3]
1 | COC(=O)C[C@H]1C[C@@]2(S[C@@]34C[C@H](CC(=O)O[C@H]5O[C@@H](C(=O)OC)[C@H](O)[C@@H](O)[C@@H]5O)O[C@@H](C)[C@@]3(O)C(=O)c3c(O)cccc3C4=O)C(=O)c3cccc(O)c3C(=O)[C@]2(O)[C@H](C)O1 | 16.1 | 3.4 | – | – | –
2 | COC(=O)C[C@H]1C[C@@]2(S[C@@]34C[C@H](CC(=O)OC)O[C@@H](C)[C@@]3(O)C(=O)c3c(O[C@H]5O[C@@H](C(=O)O)[C@H](O)[C@@H](O)[C@@H]5O)cccc3C4=O)C(=O)c3cccc(O)c3C(=O)[C@]2(O)[C@H](C)O1 | – | – | > 100 | 44.7 | > 2.2
3 | COC(=O)C[C@H]1C[C@@]2(S[C@@]34C[C@H](CC(=O)O[C@H]5O[C@@H](C(=O)O)[C@H](O)[C@@H](O)[C@@H]5O)O[C@@H](C)[C@@]3(O)C(=O)c3c(O)cccc3C4=O)C(=O)c3cccc(O)c3C(=O)[C@]2(O)[C@H](C)O1 | – | – | 52 | 9.6 | 5.4
4 | COC(=O)C[C@H]1C[C@@]2(S[C@@]34C[C@H](CCO[C@H]5O[C@@H](C(=O)OC)[C@H](O)[C@@H](O)[C@@H]5O)O[C@@H](C)[C@@]3(O)C(=O)c3c(O)cccc3C4=O)C(=O)c3cccc(O)c3C(=O)[C@]2(O)[C@H](C)O1 | 14.9 | 3.4 | 36.4 | 8.6 | 4.2
5 | COC(=O)C[C@H]1C[C@@]2(S[C@@]34C[C@H](CC(=O)O[C@H]5OC(C(=O)O)=C[C@@H](O)[C@@H]5O)O[C@@H](C)[C@@]3(O)C(=O)c3c(O)cccc3C4=O)C(=O)c3cccc(O)c3C(=O)[C@]2(O)[C@H](C)O1 | 9.9 | 1.4 | 63.7 | 2.8 | 22.5
6 | COC(=O)C[C@H]1C[C@@]2(S[C@@]34C[C@H](CCO[C@H]5O[C@@H](C(=O)O)[C@H](O)[C@@H](O)[C@@H]5O)O[C@@H](C)[C@@]3(O)C(=O)c3c(O)cccc3C4=O)C(=O)c3cccc(O)c3C(=O)[C@]2(O)[C@H](C)O1 | – | – | 56.4 | 9.6 | 5.9
7 | Nc1ccn([C@@H]2CS[C@H](CO)O2)c(=O)n1 [LAMIVUDINE] | – | – | > 1000 | 0.3 | > 2910
8 | CC(=O)O[C@H]1C(=O)[C@@]2(C)[C@H]([C@H](OC(=O)c3ccccc3)[C@]3(O)C[C@H](OC(=O)[C@H](O)[C@@H](NC(=O)c4ccccc4)c4ccccc4)C(C)=C1C3(C)C)[C@]1(OC(C)=O)CO[C@@H]1C[C@@H]2O [PACLITAXEL] | < 0.008 | < 0.008 | – | – | –
